According to ChEMBL document CHEMBL3351523 (Bioorg Med Chem, 2014):

How the values were obtained:
[1] = Selectivity index, ratio of CC50 for african green monkey Vero 76 cells to EC50 for Respiratory syncytial virus; format: toxicity, cell-based; details: read-out: Ratio CC50/EC50
In short: (§1)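 Mock-infected Vero-76 cells were tested in parallel on the same 24-well plates as the plaque assays (seeding 4 × 10^5 cells/mL, D-MEM with FBS), with serial compound dilutions at 37 °C, 5% CO2. Viability was read after 48–96 h by crystal violet staining. CC50 by linear regression; selectivity index = Vero-76 CC50/EC50 for CVB-5 or RSV.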

Poliovirus 1 = assay: Antiviral activity against Poliovirus type 1 Sabin strain infected in african green monkey Vero 76 cells assessed as reduction in plaque number after 2 days by plaque reduction assay; format: functional, organism-based; details: Enterovirus C, 48 h
[2] = tested on: Vesicular stomatitis virus; assay: Antiviral activity against Vesicular stomatitis virus infected in african green monkey Vero 76 cells assessed as reduction in plaque number after 2 days by plaque reduction assay; format: functional, organism-based; details: 48 h
[3] = Cytotoxicity against mock-infected MDBK cells after 48 to 96 hrs by MTT assay; format: cell-based, Bos taurus; details: cattle
In short: (§2)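 Mock-infected MDBK (6 × 10^5 cells/mL; MEM-E, 10% horse serum, 1 mM pyruvate) or BHK (1 × 10^6 cells/mL; MEM-E, 10% FBS) cells were incubated at 37 °C, 5% CO2 with serial dilutions from 100 µM, 1:5. Viability by MTT after 48–96 h. CC50 from linear regression against untreated controls.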

Human alphaherpesvirus 1 = assay: Antiviral activity against HSV1 infected in african green monkey Vero 76 cells assessed as reduction in plaque number after 3 days by plaque reduction assay; format: functional, organism-based; details: Human alphaherpesvirus 1, Vero, 72 h
Vaccinia virus = assay: Antiviral activity against Vaccinia Virus infected in african green monkey Vero 76 cells assessed as reduction in plaque number after 3 days by plaque reduction assay; format: functional, organism-based; details: Orthopoxvirus vaccinia, 72 h
[4] = tested on: Bovine viral diarrhea virus 1; assay: Antiviral activity against Bovine viral diarrhea virus infected in MDBK cells assessed as inhibition of virus-induced cytopathogenicity after 3 to 4 days by MTT assay; format: functional, organism-based; details: Bovine viral diarrhea virus isolates and strains
[5] = Cytotoxicity against mock-infected african green monkey Vero 76 cells after 48 to 96 hrs by MTT assay; format: cell-based; details: chlorocebus sabaeus, mock-infected Vero 76 cells
[6] = Cytotoxicity against mock-infected BHK21 cells after 48 to 96 hrs by MTT assay; format: functional; details: Mesocricetus auratus, BHK-21; in short: as §2
[7] = tested on: Human immunodeficiency virus 1; assay: Antiviral activity against HIV1 infected in human MT4 cells assessed as inhibition of virus-induced cytopathogenicity after 4 days by MTT assay; format: functional, organism-based; details: Human immunodeficiency virus 1, MT4, 96 h
In short: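 MT-4 cells (1 × 10^4/well in RPMI) were infected acutely with HIV-1 IIIB, 100 CCID50 (m.o.i. 0.01), with serial dilutions from 100 µM, 1:5. After 4 days at 37 °C, protection from virus-induced cytopathogenicity was read by MTT. EC50 came from linear regression against untreated controls.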

[8] = tested on: Respiratory syncytial virus; assay: Antiviral activity against Respiratory syncytial virus infected in african green monkey Vero 76 cells assessed as reduction in plaque number after 5 days by plaque reduction assay; format: functional, organism-based; details: human respiratory syncytial virus, 120 h
Coxsackievirus B5 = assay: Antiviral activity against Coxsackievirus B5 infected in african green monkey Vero 76 cells assessed as reduction in plaque number after 3 days by plaque reduction assay; format: functional, organism-based; details: Enterovirus B, 72 h
[9] = Selectivity index, ratio of CC50 for african green monkey Vero 76 cells to EC50 for Coxsackievirus B5; format: toxicity, cell-based; details: read-out: Ratio CC50/EC50; in short: as §1
Yellow fever virus = assay: Antiviral activity against Yellow fever virus infected in BHK21 cells assessed as inhibition of virus-induced cytopathogenicity after 3 to 4 days by MTT assay; format: functional, organism-based; details: BHK-21
[10] = Cytotoxicity against mock-infected human MT4 cells after 96 hrs by MTT assay; format: cell-based
In short: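 Exponentially growing MT-4 cells were seeded at 1 × 10^5 cells/mL in RPMI-1640 with 10% FBS and held at 37 °C, 5% CO2 with serial compound dilutions. Viability was read by MTT after 96 h. CC50 from linear regression against untreated controls.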

Reovirus sp. = assay: Antiviral activity against Reovirus type-1 infected in BHK21 cells assessed as inhibition of virus-induced cytopathogenicity after 3 to 4 days by MTT assay; format: functional, organism-based; details: BHK-21

SMILES	selectivity ratio [1]	EC50 (Poliovirus 1) [µM]	EC50 [2] [µM]	CC50 [3] [µM]	EC50 (Human alphaherpesvirus 1) [µM]	EC50 (Vaccinia virus) [µM]	EC50 [4] [µM]	CC50 [5] [µM]	CC50 [6] [µM]	EC50 [7] [µM]	EC50 [8] [µM]	EC50 (Coxsackievirus B5) [µM]	selectivity ratio [9]	EC50 (Yellow fever virus) [µM]	CC50 at 96 h [10] [µM]	EC50 (Reovirus sp.) [µM]
FC(F)(F)c1ccc2c(c1)nc(Cc1ccc(Cl)cc1)n2C[C@@H]1CCCN2CCCC[C@H]12	> 6.67	> 100	> 100	54	> 100	> 100	> 100	> 100	20	> 100	15	13	> 7.69	> 100	6	> 100
FC(F)(F)c1ccc2c(c1)nc(Cc1ccc(Br)cc1)n2C[C@@H]1CCCN2CCCC[C@H]12	> 4	> 100	> 100	40	> 100	> 100	> 100	> 100	20	> 100	25	> 100	> 1	> 100	13	> 100
Nc1ccc(Cc2nc3cc(Cl)c(Cl)cc3[nH]2)cc1	4	80	> 100	62	> 100	> 100	22	80	43	> 100	20	12	6.67	> 100	71	> 100
CCCCn1c(Cc2ccc(Cl)c(Cl)c2)nc2cc(C(F)(F)F)ccc21	> 11.1	> 100	> 100	11	> 100	31	> 100	> 100	21	> 100	9	12	> 8.33	> 100	> 100	> 100
FC(F)(F)c1ccc2c(c1)nc(C(F)(F)F)n2C[C@@H]1CCCN2CCCC[C@H]12	4.09	> 100	> 100	≥ 100	> 100	> 100	> 100	90	80	> 100	22	11	8.18	33	54	> 100
CCC/C=C(\CC)c1nc2ccccc2[nH]1	> 4.54	> 100	> 100	> 100	> 100	> 100	> 100	≥ 100	67	> 100	22	90	> 1.11	> 100	61	> 100
